Data published in ChEMBL document CHEMBL1134956, “Relating the structure, activity, and physical properties of ultrashort-acting benzodiazepine receptor agonists” (Bioorg Med Chem Lett, 2002).
Values after ≈ are worked out from the molar mass of the structure shown.

Key:
[1] = Binding affinity against rat benzodiazepine (BZD) receptor
Rattus norvegicus [2] = experiment: Compound was tested for its total (rat) loss-of-righting reflex LORR recovery time at a dose of 25 mg/kg; assay type: functional, organism-based; set-up: dose 25 mg/kg; unit not given here
Procedure, shortened: (§1)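 Rat loss-of-righting-reflex test, after the method of ref 14. The compound is given as a bolus injection in 50% PEG/25% EtOH/25% saline. Initial and total recovery times are recorded in min.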

[3] = Selectivity by the ratio of binding affinity of acid to the binding affinity of its ester
[4] = Aqueous solubility at pH 3 was determined; assay type: physicochemical
Procedure, shortened: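 Solubility of a saturated sample at pH 3, read by visual inspection or UV assay. The pH 3 value was cross-checked against solubility at other pH values and spectrophotometric pKa values.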

Rattus norvegicus [5] = experiment: Compound was tested for its initial (rat) loss-of-righting reflex LORR recovery time at a dose of 25 mg/kg; assay type: functional, organism-based; set-up: dose 25 mg/kg; unit not given here; procedure, shortened: as §1
Rattus norvegicus [6] = experiment: Compound was tested for its initial (rat) loss-of-righting reflex LORR recovery time at a dose of 50 mg/kg; assay type: functional, organism-based; set-up: dose 50 mg/kg; procedure, shortened: as §1
Rattus norvegicus [7] = experiment: Compound was tested for its total (rat) loss-of-righting reflex LORR recovery time at a dose of 50 mg/kg; assay type: functional, organism-based; set-up: dose 50 mg/kg; procedure, shortened: as §1
Rattus norvegicus [8] = experiment: Compound was tested for its initial (rat) loss-of-righting reflex LORR recovery time at a dose of 30 mg/kg; assay type: functional, organism-based; set-up: dose 30 mg/kg; procedure, shortened: as §1
Rattus norvegicus [9] = experiment: Compound was tested for its total (rat) loss-of-righting reflex LORR recovery time at a dose of 30 mg/kg; assay type: functional, organism-based; set-up: dose 30 mg/kg

Row | Structure (SMILES) | Ki [1] [nM] | Recovery time (Rattus norvegicus [2]) | Selectivity [3] | solubility [4] [µg/mL] | Recovery time (Rattus norvegicus [5]) | other results
1 | COC(=O)CC[C@@H]1N=C(c2ccccc2F)c2cc(Cl)ccc2N=C1NCc1ccncc1 | 1230 |  |  |  |  | 
2 | COC(=O)CC[C@@H]1N=C(c2ccccc2F)c2cc(Cl)ccc2NC1=O | 7 | 24 | 984 | < 3000 | 9 | 
3 | COC(=O)CC[C@H]1N=C(c2ccccc2F)c2cc(Cl)ccc2-n2c1cnc2C | 3570 |  | 28 |  |  | 
4 | CNC1=Nc2ccc(Cl)cc2C(c2ccccc2)=[N+]([O-])C1 [CHLORDIAZEPOXIDE] | 438 |  |  |  |  | 
5 | CCNC1=Nc2ccc(Cl)cc2C(c2ccccc2F)=N[C@H]1CCC(=O)OC | 146 |  |  |  |  | 
6 | CNC1=Nc2ccc(Cl)cc2C(c2ccccc2F)=N[C@H]1CCC(=O)OC | 96 | 22 | 156 | 13000 (≈ 33.5 mM) | 15 | 
7 | COC(=O)CC[C@@H]1N=C(c2ccccn2)c2cc(Cl)ccc2-n2c1nc(C)c2C | 130 |  | 40 |  |  | 
8 | COC(=O)CC[C@@H]1N=C(c2ccccc2F)c2cc(Cl)ccc2N=C1NCCc1c[nH]cn1 | 208 |  |  |  |  | 
9 | COC(=O)CC[C@@H]1N=C(c2ccccc2F)c2cc(Cl)ccc2N=C1NCc1ccccc1 | 875 |  |  |  |  | 
10 | COC(=O)CC[C@@H]1N=C(c2ccccc2F)c2cc(Cl)ccc2-n2c(C)cnc21 | 8 | 33 | 74 | < 1000 | 23 | 
11 | COC(=O)CC[C@@H]1N=C(c2ccccc2F)c2cc(Cl)ccc2N=C1NCCO | 303 |  |  |  |  | 
12 | COC(=O)CC[C@@H]1N=C(c2ccccc2F)c2cc(Cl)ccc2-n2ccnc21 | 7 | 23 | 64 |  | 17 | 
13 | COC(=O)CC[C@@H]1N=C(c2ccccn2)c2cc(Cl)ccc2-n2cc(C)nc21 | 60 | 15 | 156 | 2000 (≈ 5.07 mM) | 13 | 
14 | COC(=O)CC[C@@H]1N=C(c2ccccc2F)c2cc(Cl)ccc2-n2cc(C)nc21 | 7 | 21 | 156 |  | 6 | 
15 | COC(=O)CC[C@@H]1N=C(c2ccccn2)c2cc(Cl)ccc2NC1=O | 139 |  | 46 | 1000 (≈ 2.79 mM) |  | Recovery time (Rattus norvegicus [6]): 9 mg/kg; Recovery time (Rattus norvegicus [7]): 16 mg/kg
16 | COC(=O)CC[C@@H]1N=C(c2ccccc2F)c2cc(Cl)ccc2N=C1NCCc1ccncc1 | 792 |  |  |  |  | 
17 | COC(=O)CC[C@@H]1N=C(c2ccccc2F)c2cc(Cl)ccc2-n2c1cnc2C | 11 | 24 | 226 |  | 20 | 
18 | COC(=O)CC[C@@H]1N=C(c2ccccc2F)c2cc(Cl)ccc2N=C1NCC(C)C | 1010 |  |  |  |  | 
19 | COC(=O)CC[C@@H]1N=C(c2ccccn2)c2cc(Cl)ccc2-n2c(C)cnc21 | 98 | 11 | 147 | 13000 (≈ 32.9 mM) | 9 | 
20 | Cc1ncc2n1-c1ccc(Cl)cc1C(c1ccccc1F)=NC2 [MIDAZOLAM] | 2 |  |  | ≥ 8000 |  | Recovery time (Rattus norvegicus [8]): 23 mg/kg; Recovery time (Rattus norvegicus [9]): 121 mg/kg
21 | COC(=O)CC[C@@H]1N=C(c2ccccn2)c2cc(Cl)ccc2-n2ccnc21 | 79 | 10 | 176 |  | 7 | 
